# Measurements reported in ChEMBL document CHEMBL4689842, “EUbOPEN Chemogenomics Library wave 1” (2021).
# Tested on: HEK-293T
# Test: Multiplex assay against HEK293T;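 on Population Tubulin-Different-Phenotype (%): share of the cells with healthy nuclei that show this phenotype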
# Format: toxicity, cell-based
# Settings: human
# Summary of the method: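 At seeding, live cells were stained with Hoechst33342, BioTracker Green Microtubule Cytoskeleton Dye, MitoTracker Red and Annexin V Alexa Fluor 680. After compound addition they were imaged on a CQ1 microscope at 37°C and 5% CO2, and CellPathfinder machine-learning gating sorted them into Hoechst high-intensity objects or normal cells, with normal cells further split into healthy, pyknosed or fragmented nuclei and pyknosed cells into mitotic or apoptotic. Tubulin, mitochondrial-mass and membrane-permeability phenotypes are given as per cents of cells with healthy nuclei.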
# [1] = 12 h, 1 µM, compound concentration 1 uM, replicate 1
# [2] = 12 h, 1 µM, compound concentration 1 uM, replicate 2
# [3] = 12 h, 10 µM, compound concentration 10 uM, replicate 1
# [4] = 12 h, 10 µM, compound concentration 10 uM, replicate 2
# [5] = 24 h, 1 µM, compound concentration 1 uM, replicate 1
# [6] = 24 h, 1 µM, compound concentration 1 uM, replicate 2
# [7] = 24 h, 10 µM, compound concentration 10 uM, replicate 1
# [8] = 24 h, 10 µM, compound concentration 10 uM, replicate 2
# [9] = 48 h, 1 µM, compound concentration 1 uM, replicate 1
# [10] = 48 h, 1 µM, compound concentration 1 uM, replicate 2
# [11] = 48 h, 10 µM, compound concentration 10 uM, replicate 1
# [12] = 48 h, 10 µM, compound concentration 10 uM, replicate 2
compound,measurement,setting,value
C=C1/C(=C\C=C2/CCC[C@]3(C)[C@@H]([C@H](C)/C=C/[C@H](C)C(C)C)CC[C@@H]23)C[C@@H](O)C[C@@H]1O [DOXERCALCIFEROL],Population Apoptotic (%),[1],53%
same,Population Fragmented Nuclei (%),[1],17%
same,Population Healthy Nuclei (%),[1],26%
same,Population Hoechst High Intensity Objects (%),[1],23%
same,Population Membrane Permeable-Phenotype (%),[1],3%
same,Population Mitochondria Different-Phenotype (%),[1],78%
same,Population Mitotic Cells (%),[1],46%
same,Population Normal (%),[1],76%
same,Population Pyknosed Nuclei (%),[1],55%
same,Population Tubulin-Different-Phenotype (%),[1],12%
same,Total Cell Count,[1],156
same,Population Apoptotic (%),[2],10%
same,Population Fragmented Nuclei (%),[2],7%
same,Population Healthy Nuclei (%),[2],44%
same,Population Hoechst High Intensity Objects (%),[2],2%
same,Population Membrane Permeable-Phenotype (%),[2],4%
same,Population Mitochondria Different-Phenotype (%),[2],11%
same,Population Mitotic Cells (%),[2],89%
same,Population Normal (%),[2],97%
same,Population Pyknosed Nuclei (%),[2],48%
same,Population Tubulin-Different-Phenotype (%),[2],11%
same,Total Cell Count,[2],240
same,Population Apoptotic (%),[3],50%
same,Population Fragmented Nuclei (%),[3],15%
same,Population Healthy Nuclei (%),[3],25%
same,Population Hoechst High Intensity Objects (%),[3],16%
same,Population Membrane Permeable-Phenotype (%),[3],2%
same,Population Mitochondria Different-Phenotype (%),[3],71%
same,Population Mitotic Cells (%),[3],49%
same,Population Normal (%),[3],83%
same,Population Pyknosed Nuclei (%),[3],59%
same,Population Tubulin-Different-Phenotype (%),[3],34%
same,Total Cell Count,[3],180
same,Population Apoptotic (%),[4],13%
same,Population Fragmented Nuclei (%),[4],7%
same,Population Healthy Nuclei (%),[4],35%
same,Population Hoechst High Intensity Objects (%),[4],3%
same,Population Membrane Permeable-Phenotype (%),[4],6%
same,Population Mitochondria Different-Phenotype (%),[4],20%
same,Population Mitotic Cells (%),[4],86%
same,Population Normal (%),[4],96%
same,Population Pyknosed Nuclei (%),[4],56%
same,Population Tubulin-Different-Phenotype (%),[4],23%
same,Total Cell Count,[4],211
same,Population Apoptotic (%),[5],52%
same,Population Fragmented Nuclei (%),[5],22%
same,Population Healthy Nuclei (%),[5],27%
same,Population Hoechst High Intensity Objects (%),[5],23%
same,Population Membrane Permeable-Phenotype (%),[5],0%
same,Population Mitochondria Different-Phenotype (%),[5],63%
same,Population Mitotic Cells (%),[5],47%
same,Population Normal (%),[5],76%
same,Population Pyknosed Nuclei (%),[5],50%
same,Population Tubulin-Different-Phenotype (%),[5],30%
same,Total Cell Count,[5],170
same,Population Apoptotic (%),[6],10%
same,Population Fragmented Nuclei (%),[6],7%
same,Population Healthy Nuclei (%),[6],59%
same,Population Hoechst High Intensity Objects (%),[6],3%
same,Population Membrane Permeable-Phenotype (%),[6],9%
same,Population Mitochondria Different-Phenotype (%),[6],5%
same,Population Mitotic Cells (%),[6],89%
same,Population Normal (%),[6],96%
same,Population Pyknosed Nuclei (%),[6],32%
same,Population Tubulin-Different-Phenotype (%),[6],12%
same,Total Cell Count,[6],305
same,Population Apoptotic (%),[7],39%
same,Population Fragmented Nuclei (%),[7],20%
same,Population Healthy Nuclei (%),[7],26%
same,Population Hoechst High Intensity Objects (%),[7],18%
same,Population Membrane Permeable-Phenotype (%),[7],7%
same,Population Mitochondria Different-Phenotype (%),[7],78%
same,Population Mitotic Cells (%),[7],60%
same,Population Normal (%),[7],81%
same,Population Pyknosed Nuclei (%),[7],52%
same,Population Tubulin-Different-Phenotype (%),[7],58%
same,Total Cell Count,[7],191
same,Population Apoptotic (%),[8],25%
same,Population Fragmented Nuclei (%),[8],9%
same,Population Healthy Nuclei (%),[8],56%
same,Population Hoechst High Intensity Objects (%),[8],1%
same,Population Membrane Permeable-Phenotype (%),[8],10%
same,Population Mitochondria Different-Phenotype (%),[8],7%
same,Population Mitotic Cells (%),[8],74%
same,Population Normal (%),[8],98%
same,Population Pyknosed Nuclei (%),[8],34%
same,Population Tubulin-Different-Phenotype (%),[8],37%
same,Total Cell Count,[8],255
same,Population Apoptotic (%),[9],46%
same,Population Fragmented Nuclei (%),[9],19%
same,Population Healthy Nuclei (%),[9],33%
same,Population Hoechst High Intensity Objects (%),[9],16%
same,Population Membrane Permeable-Phenotype (%),[9],0%
same,Population Mitochondria Different-Phenotype (%),[9],34%
same,Population Mitotic Cells (%),[9],53%
same,Population Normal (%),[9],83%
same,Population Pyknosed Nuclei (%),[9],47%
same,Population Tubulin-Different-Phenotype (%),[9],36%
same,Total Cell Count,[9],180
same,Population Apoptotic (%),[10],9%
same,Population Fragmented Nuclei (%),[10],7%
same,Population Healthy Nuclei (%),[10],81%
same,Population Hoechst High Intensity Objects (%),[10],3%
same,Population Membrane Permeable-Phenotype (%),[10],4%
same,Population Mitochondria Different-Phenotype (%),[10],2%
same,Population Mitotic Cells (%),[10],90%
same,Population Normal (%),[10],97%
same,Population Pyknosed Nuclei (%),[10],11%
same,Population Tubulin-Different-Phenotype (%),[10],14%
same,Total Cell Count,[10],601
same,Population Apoptotic (%),[11],42%
same,Population Fragmented Nuclei (%),[11],23%
same,Population Healthy Nuclei (%),[11],35%
same,Population Hoechst High Intensity Objects (%),[11],17%
same,Population Membrane Permeable-Phenotype (%),[11],5%
same,Population Mitochondria Different-Phenotype (%),[11],35%
same,Population Mitotic Cells (%),[11],57%
same,Population Normal (%),[11],82%
same,Population Pyknosed Nuclei (%),[11],40%
same,Population Tubulin-Different-Phenotype (%),[11],33%
same,Total Cell Count,[11],193
same,Population Apoptotic (%),[12],22%
same,Population Fragmented Nuclei (%),[12],9%
same,Population Healthy Nuclei (%),[12],79%
same,Population Hoechst High Intensity Objects (%),[12],2%
same,Population Membrane Permeable-Phenotype (%),[12],6%
same,Population Mitochondria Different-Phenotype (%),[12],4%
same,Population Mitotic Cells (%),[12],77%
same,Population Normal (%),[12],97%
same,Population Pyknosed Nuclei (%),[12],11%
same,Population Tubulin-Different-Phenotype (%),[12],24%
same,Total Cell Count,[12],475
